Experiment [1] is described as follows: Inhibition of LPS-induced NF-kappaB activation in mouse RAW264.7 cells by SEAP reporter gene assay. Type of experiment: cell-based. In short, it runs like this: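 RAW264.7 cells transiently transfected with a plasmid carrying eight κB elements driving SEAP, seeded at 5 × 10^4 cells/well, 3 h at 37 °C. Compounds in DMSO (final 0.01%) plus LPS 1 µg mL-1 for 24 h. Supernatant heated 65 °C 10 min, then SEAP buffer and p-nitrophenyl phosphate, 37 °C 4 h, OD 405 nm. Means ± SD of three experiments.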

Experiment [2] in a line: Inhibition of TNF-alpha-induced NF-kappaB activation in human HeLa cells by SEAP reporter gene assay. Type of experiment: cell-based. In short, it runs like this: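 HeLa cells transiently transfected with an 8×κB-SEAP reporter plasmid, seeded at 5 × 10^4 cells/well, 3 h at 37 °C. Compounds in DMSO (final 0.01%) with TNF-α 10 ng mL-1 for 24 h. Supernatant heat-treated 65 °C 10 min, substrate p-nitrophenyl phosphate, 37 °C 4 h, absorbance 405 nm. Means ± SD, three experiments.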
For orientation: In a reporter assay the amount or activity of a reporter protein is the signal.

The subject of experiment [3] is MCF7. The experiment in a line: Suppression of TNF-alpha-induced expression of iNOS in human MCF7 cells at 10 uM by Western blot analysis. Type of experiment: functional, cell-based. An outline of the steps:
(§1)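 MCF-7 cells plated at 70% confluence and kept overnight at 37 °C. Compound (DMSO final 0.001%) added for 30 min, then TNF-α 20 ng mL-1 for 24 h. Total lysates run on 10% SDS-PAGE and blotted, primary antibody overnight at 4 °C, ECL detection, α-tubulin as loading control.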
(A western blot detects proteins with antibodies after separation by electrophoresis.)

In experiment [4] the test system is MCF7. The experiment in a line: Inhibition of TNF-alpha-induced NF-kappaB DNA binding activity in human MCF7 cells by electrophoretic shift mobility assay. It counts as cell-based. In short, it runs like this: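 MCF-7 cells at 70% confluence preincubated 30 min with compounds (DMSO final 0.001%), then TNF-α 20 ng mL-1 for 60 min. Nuclear extracts from hypotonic swelling and high-salt extraction, bound 20 min at room temperature to a 32P end-labeled NF-κB oligonucleotide. Excess unlabeled NF-κB and AP-1 oligonucleotides served as competitors.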

Experiment [5] deals with MCF7. Briefly: Blockade of TNF-alpha-induced COX2 induction in human MCF7 cells by Western blot analysis. It counts as functional, cell-based. An outline of the steps: (§2)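 MCF-7 cells plated at 70% confluence and incubated overnight at 37 °C. Pretreated 30 min with compounds in DMSO (final DMSO 0.001%), then stimulated with TNF-α (20 ng mL-1) for 24 h. Total lysates in NP-40 lysis buffer were resolved by 10% SDS-PAGE and immunoblotted with specific antibodies (1:1000, overnight, 4 °C). ECL detection with α-tubulin as loading control.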

Experiment [6] concerns MCF7. The experiment in a line: Suppression of TNF-alpha-induced expression of iNOS in human MCF7 cells at 3 uM by Western blot analysis. It counts as functional, cell-based. In short, it runs like this:
as §1

For experiment [7], the system named is MCF7. Briefly: Induction of apoptosis in human MCF7 cells assessed as down regulation of cIAP1 by Western blot analysis. Type of experiment: functional, cell-based. An outline of the steps: as §2
For experiment [8], the system named is MCF7. Briefly: Induction of apoptosis in human MCF7 cells assessed as down regulation of cIAP2 by Western blot analysis. Type of experiment: functional, cell-based. In short, it runs like this:
as §2

In experiment [9] the test system is MCF7. The experiment in a line: Induction of apoptosis in human MCF7 cells assessed as suppression of MMP9 by Western blot analysis. It counts as functional, cell-based. In short, it runs like this:
as §2

Calls of active or inactive are those of the source. The rule behind the calls is not given here.

What is called IC50 is the concentration needed to halve the response being measured. Turning to `COc1cc2c(cc1OC)[C@]1(O)C(=O)c3c(O)cc4c(c3O[C@@H]1CO2)C=CC(C)(C)O4`, the IC50 in experiment [1] came to 4210 nM; in experiment [2], 190 nM.

As to `COc1c(C/C=C(\C)CCC=C(C)C)c(O)cc(CCc2ccccc2)c1C(=O)O`, the IC50 came out at 2440 nM in [1] and 1130 nM in experiment [2].

`CC(C)=CCC/C(C)=C/Cc1c(O)cc(CCc2ccccc2)c(C(=O)O)c1O`: the results for the IC50 in experiment [1] and in experiment [2] were 3140 nM and 1560 nM, respectively.

Consider `COC1=CC(=O)[C@]2(C=C1OC)OC[C@H]1Oc3c4c(cc(O)c3C(=O)[C@H]12)OC(C)(C)C=C4`, for which the outcome with MCF7 [3], with MCF7 [5], in the experiment on MCF7 [6], with MCF7 [7], in the experiment with MCF7 [8] and in the experiment with MCF7 [9] was Active. Further, the Activity entry in the experiment on MCF7 [4] was “Dose-dependent effect”. Besides, the IC50 is 7650 nM in [1] and 2120 nM in experiment [2].

Regarding `COc1c(CC=C(C)C)c(O)cc(CCc2ccccc2)c1C(=O)O`, the IC50 in [1] amounted to 3020 nM; in experiment [2] it was 1750 nM.

As to `COc1cc(CCc2ccccc2)c(C(=O)O)c(O)c1CC=C(C)C` [AMORFRUTIN A], the result in the experiment with MCF7 [3] and in the experiment with MCF7 [6] was Active. The Activity result with MCF7 [4] is “Dose-dependent effect”. Also, the 50% inhibitory concentration (IC50) is 4170 nM in experiment [1] and 840 nM in [2].

With `CC(C)=CCC/C(C)=C/Cc1c(O)cc(/C=C/c2ccccc2)cc1O` [AMORPHASTILBOL], the IC50 in experiment [1] was found to be 680 nM; in experiment [2], 260 nM.

Take `COC1=CC(=O)[C@]2(C=C1OC)OC[C@H]1Oc3c(ccc4c3C=CC(C)(C)O4)C(=O)[C@H]12` [AMORPHISPIRONONE]: the IC50 came out at 13900 nM in experiment [1] and 7390 nM in experiment [2].

For the compound `CC1=C(O)C(=O)C=C2C1=CC=C1[C@@]2(C)CC[C@@]2(C)[C@@H]3C[C@](C)(C(=O)O)CC[C@]3(C)CC[C@]12C` [CELASTROL], the IC50 in experiment [1] amounted to 300 nM; in experiment [2] it was 150 nM.

Regarding `COc1cc2c(cc1OC)[C@@H]1C(=O)c3ccc4c(c3O[C@@H]1CO2)C=CC(C)(C)O4` [DEGUELIN], the IC50 in experiment [1] came to 1750 nM; in experiment [2], 220 nM.

Regarding `COc1cc2c(cc1OC)[C@]1(O)C(=O)c3ccc4c(c3O[C@@H]1CO2)C=CC(C)(C)O4` [TEPHROSIN], the result in the experiment on MCF7 [3], in the experiment with MCF7 [5], in the experiment on MCF7 [6], in the experiment with MCF7 [7], in the experiment with MCF7 [8] and in the experiment on MCF7 [9] was Active. The Activity entry in the experiment on MCF7 [4] was “Dose-dependent effect”. For the same compound, the results for the IC50 in [1] and in [2] were 2000 nM and 110 nM, respectively.

As to `CC(C)=CCC/C(C)=C/Cc1c(O)ccc(C(=O)/C=C/c2ccc(O)cc2)c1O` [XANTHOANGELOL], the results for the IC50 in [1] and in experiment [2] were 1830 nM and 1030 nM, respectively.

Values taken from ChEMBL document CHEMBL1140190, “Phenolic constituents of Amorpha fruticosa that inhibit NF-kappaB activation and related gene expression” (J Nat Prod, 2008).
